High-throughput results from PubChem.
A selection: hits, their analogues and other compounds. The true share with any hit is near 2.5%.
SENP6 block = SENP6 protease inhibition; Q9GZR1; Recombinant SENP6 catalytic domain, aminoluciferin luminescence; inhibition, % at 10 µM; 330,000 compounds, 1.8% hits; AID 2599;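 active means inhibition above about 50% at the single tested dose, limit read from the data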;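 further: plate controls were DMSO wells with enzyme for no effect and DMSO wells lacking enzyme for full effect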
SENP7 block = inhibitors of human SENP7 protease; Q9BQF6; recombinant SENP7, Z-RLRGG-aminoluciferin luminescence, 40 min; inhibition, % at 5 µM; 330,000 compounds, 1.5% hits; AID 434973;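 active means inhibition above about 50% at the single test dose, limit read from the data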;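 further: plate controls were DMSO with enzyme for no effect and no enzyme buffer wells for full effect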
SENP8 block-1 = blocks human SENP8 cleavage of Nedd8 substrate; recombinant SENP8, Nedd8 substrate fluorescence; inhibition, % at 20 µM; 360,000 compounds, 0.64% hits; in the data active means inhibition mostly above about 40%, no sharp cut-off; inactive means mostly below about 27%
Target sequence (Q96LD8 whole entry, looked up): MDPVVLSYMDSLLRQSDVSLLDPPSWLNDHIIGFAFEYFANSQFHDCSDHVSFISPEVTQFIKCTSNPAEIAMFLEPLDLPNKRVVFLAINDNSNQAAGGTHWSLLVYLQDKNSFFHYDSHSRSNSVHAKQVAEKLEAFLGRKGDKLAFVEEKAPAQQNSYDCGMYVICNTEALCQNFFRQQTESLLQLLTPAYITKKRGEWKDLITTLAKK
SENP1 FRET inh = inhibitors of human SENP1 SUMO protease catalytic domain; recombinant SENP1 catalytic domain, CyPet-SUMO1-YPet FRET cleavage; inhibition, % at 10 µM; 360,000 compounds, 0.21% hits; AID 624204;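 active means inhibition at least 30% at 10 µM, raw YFP signal under a set limit, fluorescence ratio 0.5 to 1.5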;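 further: 0% = enzyme with DMSO and 100% = no enzyme wells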
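Test system: human SENP1 catalytic domain; medium: Tris pH 8 buffer plus EDTA, NaCl, BME, BSA, NP40, catalase; incubation: 50 min reaction at room temperature; technique: FRET, CFP and YFP emission; controls: no-enzyme low control and enzyme-plus-DMSO high control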
SENP8 block-2 = inhibitors of human SENP8 protease | purified SENP8, Z-RLRGG-aminoluciferin cleavage, luminescence | inhibition, % at 10 µM | 330,000 compounds, 1.2% hits | Q96LD8; in the data active means inhibition above about 50%
SENP8 confirm = human SENP8 inhibition, confirmed. shares compounds with SENP7 block. Recombinant SENP8, Z-RLRGG-aminoluciferin luminescence, 60 min. inhibition, % at 12.5 µM. 6,200 compounds, 40% hits. AID 488912;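 active means mean inhibition across replicates above about 50%, limit read from the data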
SENP6 confirm = human SENP6 inhibition, confirmed. recombinant SENP6, Z-RLRGG-aminoluciferin luminescence. shares compounds with SENP7 block. inhibition, % at 12.5 µM. 6,200 compounds, 58% hits. AID 488915
SENP7 conf = human SENP7 inhibition, confirmed. inhibition, % at 12.5 µM. recombinant SENP7, Z-RLRGG-aminoluciferin luminescence, 40 min. shares compounds with SENP7 block. 6,200 compounds, 69% hits
Casp3 SENP sel = inhibits human caspase-3 in SENP selectivity test | AID 488918 | shares compounds with SENP7 block | purified caspase-3, Z-DEVD-aminoluciferin luminescence, 60 min | inhibition, % at 12.5 µM | 6,200 compounds, 60% hits;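 active means mean inhibition above about 50%, limit read from the data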;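 further: plate controls were enzyme with DMSO for no effect and wells without caspase-3 for full effect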
Target sequence (P42574 28-227 limits assumed): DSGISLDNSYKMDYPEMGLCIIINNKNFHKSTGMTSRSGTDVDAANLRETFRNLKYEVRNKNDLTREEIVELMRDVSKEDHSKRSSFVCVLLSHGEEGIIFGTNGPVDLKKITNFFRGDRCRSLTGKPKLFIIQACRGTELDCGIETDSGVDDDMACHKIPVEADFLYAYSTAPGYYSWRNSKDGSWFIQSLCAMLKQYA
SENP luc ctr = counter-screen for SENP inhibitors: luminescence interference; shares compounds with SENP7 block; AID 488919; 6,200 compounds, 39% hits; inhibition, % at 12.5 µM; Pre-incubated SENP8/Z-RLRGG-aminoluciferin, luciferase luminescence interference;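 active means mean inhibition above about 50% when retested at one dose, limit read from the data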;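 further: plate controls were DMSO wells with completed reaction for no effect and substrate without enzyme for full effect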
Active calls of the source: *; x = no result given.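 How the source made its calls, unless noted: active means mean inhibition above about 50% in the one-dose retest (limit read from the data); inactive means the rest.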

SMILES	SENP6 block	SENP7 block	SENP8 block-1	SENP1 FRET inh	SENP8 block-2	SENP8 confirm	SENP6 confirm	SENP7 conf	Casp3 SENP sel	SENP luc ctr
O=C(Nc1ccc(Cl)c(Cl)c1)Nc1ccccc1O	-3	97*	5	3	98*	98*	100*	104*	90*	98*
C/C(=N\OCC(=O)Nc1nc2ccccc2s1)c1ccccc1	45	13	9	0	26	x	x	x	x	x
CC(C)C(=O)Nc1ccc(-c2nnc(-c3ccccc3)o2)cc1	61*	76*	-311	1	58*	12	13	19	22	7
COc1ccc(C(=O)OCC(=O)c2ccc(Br)s2)c(OC)c1	-2	-4	1	3	3	x	x	x	x	x
COc1ccc(Cl)cc1NS(=O)(=O)c1cccc(C(=O)NCC2(N(C)C)CCCCC2)c1	3	7	7	-1	-6	x	x	x	x	x
O=C(N/N=C/c1cccs1)c1[nH]ncc1Br	76*	76*	9	-1	50	61*	58*	86*	90*	68*
COc1ccc2oc(-c3ccco3)cc(=O)c2c1	81*	80*	-462	5	61*	10	26	49	55*	9
Oc1c(Br)cc(Br)cc1C=Nc1ccc2[nH]ncc2c1	56*	28	-322	-35	32	0	12	-5	5	3
O=C(Nc1scc(-c2ccc(F)cc2)c1C(=O)O)c1ccco1	86*	46	-114	-1	71*	-6	77*	93*	87*	81*
O=C(N/C=C/c1ccccc1)c1ccccc1	71*	41	-16	-1	58*	-6	46	82*	63*	36
O=C(Cn1ccc(C(F)(F)F)n1)N/N=C/c1ccc(N2CCOCC2)cc1	0	-1	-377	-13	3	x	x	x	x	x
COC(=O)[C@]12CCCCC=C1N(CCc1ccc(OC)c(OC)c1)C(=O)[C@H](CC(=O)N1CCCCC1)C2	x	x	19	2	x	x	x	x	x	x
CN(C)C(=O)c1ccc(NC(=O)CN2C(=O)NC3(CCCc4ccccc43)C2=O)cc1 (centres undefined)	-2	1	19	1	-2	x	x	x	x	x
COc1cccc(C(=O)Nc2ccc3c(C)cc(=O)oc3c2)c1	63*	71*	-343	1	16	13	15	11	29	7
CCCCN1C(=O)Cc2c1nc(N)c1c(N)nc(N(CCC)CCC)c(C#N)c21	x	x	-327	-52	x	x	x	x	x	x
Cc1ccc(C(=O)Nc2ccc3c(c2)OCO3)cc1NC(=O)c1ccco1	-11	10	4	3	-1	x	x	x	x	x
Fc1ccc(-c2nc3ccccc3[nH]2)cc1	83*	83*	10	-1	64*	-7	64*	89*	84*	72*
Cc1ccc(C(=O)c2sc3nsc(C)c3c2N)cc1	57*	53*	16	-17	27	12	27	60*	41	11
c1ccc2oc(-c3ccc4nc[nH]c4c3)nc2c1	35	60*	-305	1	25	52*	50*	74*	57*	44
CC(C)c1nnc(NC(=O)CC(=O)Nc2ccccc2C(=O)O)s1	81*	78*	22	0	71*	87*	87*	98*	94*	86*
C=CCn1c2ccccc2c(=O)c2cc(C#CC3(O)CCCCC3)ccc21	76*	43	-454	-32	71*	9	79*	93*	60*	-4
COc1cccc(OCc2cc(/C=N/Nc3ccc(C(=O)O)cc3)ccc2OC)c1	87*	11	-201	-2	80*	58*	84*	95*	48	22
Clc1ccccc1Nc1nc(-c2ccncc2)nc2ccccc12	-15	1	-59	0	-10	x	x	x	x	x
O=C(COc1ccc2ccccc2c1)Nc1ccccc1C(=O)O	55*	7	-6	0	34	54*	51*	27	50	23
Cc1ccc(N/C=C/C(=O)c2ccco2)c(O)c1	14	56*	-72	-36	47	55*	53*	84*	62*	5
SMILES	SENP6 block	SENP7 block	SENP8 block-1	SENP1 FRET inh	SENP8 block-2	SENP8 confirm	SENP6 confirm	SENP7 conf	Casp3 SENP sel	SENP luc ctr
O=C1C(c2ccncc2)=C(O)c2ccccc21	85*	72*	27	9	73*	84*	83*	96*	91*	67*
COc1cc(CC(=O)OCC(=O)c2ccc(F)cc2)cc(OC)c1OC	0	9	14	0	-2	x	x	x	x	x
C=CCOn1c(=O)c(-c2ccc(OCC)cc2)[n+]([O-])c2ccccc21	-24	-2	-96	-16	-4	x	x	x	x	x
COc1ccc(CC(=O)NCc2ccccc2)cc1	-2	10	7	1	3	x	x	x	x	x
COc1ccc(CN(C(C)=O)c2ccccc2C(=O)O)cc1	-18	0	8	3	-1	x	x	x	x	x
COc1cccc(NC(=O)c2ccc(OC(F)(F)F)cc2)c1	88*	94*	7	1	85*	66*	79*	98*	87*	38
O=C(COC(=O)CCC(=O)c1ccc(F)cc1)Nc1cccc(S(=O)(=O)N2CCCC2)c1	88*	-2	16	5	-2	3	-4	-10	-3	-2
O=c1oc(-c2cccs2)nc2sc3c(c12)CCC3	23	-16	-127	-24	15	x	x	x	x	x
CN(C(=O)c1ccco1)c1nnc(C23CC4CC(CC(C4)C2)C3)s1	0	3	2	2	-3	x	x	x	x	x
Cn1c(N=Nc2ccccc2)nc2ccccc21	-4	101*	66*	2	97*	-16	99*	103*	94*	97*
CC1CCCCN1S(=O)(=O)c1ccc(C(=O)Nc2sccc2C(N)=O)cc1 (centres undefined)	83*	79*	-30	1	86*	87*	88*	97*	74*	40
CN(Cc1ccc2c(c1)OCCO2)C(=O)CSc1ncnc2sccc12	2	2	-22	-19	5	x	x	x	x	x
Cc1ccc2nc(-c3ccc(N)cc3)sc2c1	95*	98*	-459	-48	95*	96*	98*	102*	92*	45
O=C(NC(c1ccc(Cl)cc1)c1cnccn1)C1CCN(Cc2cccc(C(F)(F)F)c2)CC1 (centres undefined)	x	x	24	-6	x	x	x	x	x	x
